Assay results pooled from the literature.
Lines come from different studies, so protocols differ.
Target: Wee1-like protein kinase (WEE1, Homo sapiens, UniProt P30291)

CCC(=O)N[C@H]1CC[C@@H](C(=O)N(C)c2ccc(-c3nc4ccccc4o3)cc2)C1  remaining binding (cell-free assay; competition with immobilised ligand; 1 µM): 100%
C[C@@H]1CCN(c2nccc(-c3cnn4ncccc34)n2)C1  remaining binding (binding; 1 µM): 100%
FC(F)(F)c1ccc2c(c1)nc(-c1cccnc1)n2C1CC1  remaining binding (cell-free assay; competition with immobilised ligand; 1 µM): 93%
FC(F)(F)Oc1cccc(-c2cnc3ccc(-c4ccncc4)nn23)c1  remaining binding (binding; competition with immobilised ligand; 5 µM): 90%
N[C@H]1CCN(c2nccc(-c3cnn4ncccc34)n2)C1  remaining binding (binding; 1 µM): 68%
COc1ncc2cc3ccccc3nc2c1C#N  remaining binding (cell-free assay; competition with immobilised ligand; 5 µM): 98%
C=CC(=O)N1CCC(C(=O)NCC(=O)N2CCN(c3nc(-c4cnc(N)nc4C(F)F)nc(N4CCOCC4)n3)CC2)CC1  remaining binding (binding; competition with immobilised ligand; 1 µM): 89%
COc1ccnn2ncc(-c3ccnc(N(C)C)n3)c12  remaining binding (binding; 1 µM): 100%
O=C(c1ccc(Nc2nccc(-c3cc4ccccc4s3)n2)cc1)N1CCC(N2CCCC2)CC1  remaining binding (binding; competition with immobilised ligand; 1 µM): 83%
CNC(=O)[C@@H]1CC[C@@H](n2c(-c3ccc4cnccc4c3)nc3ccc(C(=O)NCc4cccc(C(N)=O)c4)cc32)C1  remaining binding (binding; competition with immobilised ligand; 1 µM): 98%
c1cnn2ncc(-c3ccnc(N4CCC45COC5)n3)c2c1  remaining binding (binding; 1 µM): 92%
O=C1CCc2cc(Nc3cc(OC4CCOCC4)c([N+](=O)[O-])cc3Cl)ccc2N1  remaining binding (cell-free assay; competition with immobilised ligand; 1 µM): 99%
O=C(NCCCN1CCOCC1)c1ccc(Nc2ncc(Cl)c(-c3ccc(Cl)s3)n2)cc1  remaining binding (binding; competition with immobilised ligand; 1 µM): 15%
CN(c1ccnc(CNc2nc(Nc3ccc4c(c3)CC(=O)N4)ncc2C(F)(F)F)n1)S(C)(=O)=O  remaining binding (cell-free assay; competition with immobilised ligand; 1 µM): 13%
O=C(c1ccc(Nc2ncc(Cl)c(-c3ccc(Cl)s3)n2)cc1)N1CCC(N2CCCC2)CC1  remaining binding (binding; competition with immobilised ligand; 1 µM): 11%
O=C(Nc1c[nH]nc1C(=O)NC1CCNCC1)c1cc(F)cc(F)c1  remaining binding (binding; competition with immobilised ligand; 1 µM): 100%
Cn1nc(C(=O)NCc2ccc(C(=O)O)cc2)cc1-c1ccc2[nH]ccc2c1  remaining binding (cell-free assay; competition with immobilised ligand; 0.1 µM): 100%
CN(CCCC(F)(F)F)c1nccc(-c2cnn3ncccc23)n1  remaining binding (binding; 1 µM): 100%
CC(C)CC(=O)N1CCc2nc(-c3ccc(Br)cc3)nc(N(C)Cc3ccccc3)c2C1  remaining binding (cell-free assay; competition with immobilised ligand; 0.1 µM): 100%
Cc1cnn2ncc(-c3ccnc(N(C)C)n3)c2c1  remaining binding (binding; 1 µM): 100%
O=C(O)[C@@H]1[C@@H](Cn2nnc3ccccc3c2=O)CC[C@H]1C(=O)c1ccc(OCCC2CCOCC2)cc1  remaining binding (cell-free assay; competition with immobilised ligand; 1 µM): 93%
C[C@@H](c1ccc(-n2cnc3c(N)ncnc32)cc1)N1CCc2nn(C)c(Cc3ccccc3)c2C1=O  remaining binding (binding; competition with immobilised ligand; 0.1 µM): 85%
